As a reminder, the IC50 is the concentration needed to halve the response being measured.

Common to all, as to format: functional, cell-based
Experiment [1] in a line: Cytotoxicity against human MKN28 cells assessed as inhibition of cell proliferation after 48 hrs by MTT assay. The conditions noted are these: MKN-28, 48 h. In outline: (§1)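 Cells grown in DMEM with 10% FBS, 100 U/mL penicillin, 100 μg/mL streptomycin, 37 °C, 5% CO2. Seeded 5 × 10^3 cells/well, 12 h, then exposed to compounds for 48 h. MTT (5 mg/mL stock) added for 4 h at 37 °C, formazan dissolved in DMSO, absorbance read at 570 nm. IC50 relative to untreated control. Triplicate, repeated twice; cis-platinum as positive control.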
Background: Tetrazolium dyes change colour on reduction, which living cells bring about.

Experiment [2] is described as follows: Cytotoxicity against human MCF7 cells assessed as inhibition of cell proliferation after 48 hrs by MTT assay. To be noted: MCF7, 48 h. Summed up:
as §1

The nature of experiment [3]: Cytotoxicity against human A549 cells assessed as inhibition of cell proliferation after 48 hrs by MTT assay. To be noted: A549, 48 h. Summed up: as §1

Where only a bound is given, the exact number is not on record here.

On to `CCOC(=O)CC[C@]1(C)[C@H]2CC[C@@]3(C)[C@H]([C@@H](C)CC/C=C(\C)CO)CC[C@]3(C)C2=CC[C@H]1C(C)(C)O`, for which the half-inhibitory concentration (IC50) in experiment [1], in experiment [2] and in experiment [3] was over 10 µM each time.
For the compound `CCO[C@H]1O[C@@H]([C@H](O)C(C)(C)O)C[C@H]1[C@@H]1CC[C@]2(C)C3=CC[C@H]4C(C)(C)C(=O)CC[C@]4(C)[C@H]3CC[C@@]12C`, the half-inhibitory concentration (IC50) in experiment [1], in experiment [2] and in experiment [3] was over 10 µM in each case.
In the case of `CCO[C@H]1O[C@H](C(C)(C)O)[C@@H](O)C[C@H]1[C@@H]1CC[C@]2(C)C3=CC(=O)[C@H]4C(C)(C)C(=O)CC[C@]4(C)[C@H]3CC[C@@]12C`, the IC50 was 8.2 µM in experiment [1], over 10 µM in experiment [2] and over 10 µM in experiment [3].
`CCO[C@@H]1O[C@H]([C@@H](O)C(C)(C)O)C[C@H]1[C@@H]1CC[C@]2(C)C3=CC[C@H]4C(C)(C)[C@@H](O)CC[C@]4(C)C3=CC[C@@]12C`: the IC50 in experiment [1] was 9.1 µM; in experiment [2] it was over 10 µM; in experiment [3], over 10 µM.
For `CCO[C@@H]1O[C@@H](C=C(C)C)C[C@H]1[C@@H]1CC[C@]2(C)C3=CC[C@H]4C(C)(C)[C@@H](O)CC[C@]4(C)[C@H]3CC[C@@]12C`, the IC50 is 7.9 µM in experiment [1], over 10 µM in experiment [2] and 8.3 µM in experiment [3].
With `CCO[C@H]1O[C@H](C=C(C)C)C[C@H]1[C@@H]1CC[C@]2(C)C3=CC[C@H]4C(C)(C)[C@@H](O)CC[C@]4(C)[C@H]3CC[C@@]12C`, the IC50 in experiment [1], in experiment [2] and in experiment [3] was over 10 µM in each case.
Consider `CC(C)(O)[C@H]1OC[C@H]([C@@H]2CC[C@]3(C)C4=CC[C@H]5C(C)(C)C(=O)CC[C@]5(C)[C@H]4CC[C@@]23C)C[C@H]1O`, for which the IC50 in experiment [1], in experiment [2] and in experiment [3] was over 10 µM each time.
For `CC(C)(O)[C@@H]1[C@@H](O)[C@H]([C@@H]2CC=C3[C@]4(C)[C@H](O)C[C@H]5C(C)(C)[C@H](O)CC[C@]5(C)[C@H]4CC[C@]32C)C[C@H]1O`, the IC50 in experiment [1], in experiment [2] and in experiment [3] was over 10 µM in each case.
Consider `C[C@@H](C[C@@H](O)[C@H](O)C(C)(C)O)[C@@H]1CC[C@]2(C)C3=CC(=O)[C@H]4C(C)(C)[C@@H](O)CC[C@]4(C)[C@H]3CC[C@@]12C`, for which the 50% inhibitory concentration (IC50) in experiment [1], in experiment [2] and in experiment [3] was over 10 µM throughout.
Regarding `CO[C@@H]1O[C@H](C=C(C)C)C[C@H]1[C@@H]1CC[C@]2(C)C3=CC[C@H]4C(C)(C)[C@H](O)CC[C@]4(C)[C@H]3CC[C@@]12C`, the IC50 in experiment [1], in experiment [2] and in experiment [3] was over 10 µM each time.
Consider `CCO[C@H]1O[C@@H]([C@H](O)C(C)(C)O)C[C@H]1[C@@H]1CC[C@]2(C)C3=CC=C4C(C)(C)C(=O)CC[C@]4(C)C3=CC[C@@]12C`, for which the IC50 in experiment [1], in experiment [2] and in experiment [3] was over 10 µM each time.
In the case of `COC1OC(C=C(C)C)C[C@H]1[C@@H]1CC[C@]2(C)C3=CC[C@H]4C(C)(C)[C@H](O)CC[C@]4(C)[C@H]3CC[C@@]12C` (some centres undefined), the 50% inhibitory concentration (IC50) in experiment [1], in experiment [2] and in experiment [3] was over 10 µM in each case.
Turning to `C[C@@H](C[C@@H](O)[C@H](O)C(C)(C)O)[C@@H]1CC=C2[C@]3(C)[C@H](O)C[C@H]4C(C)(C)C(=O)CC[C@]4(C)[C@H]3CC[C@]21C`, the IC50 in experiment [1], in experiment [2] and in experiment [3] was over 10 µM throughout.
For the compound `C[C@@H](C[C@@H](O)[C@H](O)C(C)(C)O)[C@@H]1CC[C@]2(C)C3=C(C(=O)C[C@@]12C)[C@@]1(C)CCC(=O)C(C)(C)[C@@H]1CC3=O`, the IC50 in experiment [1], in experiment [2] and in experiment [3] was over 10 µM in each case.
`C[C@@H](CC[C@H](O)C(C)(C)O)[C@@H]1CC[C@]2(C)C3=CC[C@H]4C(C)(C)C(=O)CC[C@]4(C)[C@H]3CC[C@@]12C`: the half-maximal inhibitory concentration (IC50) in experiment [1] is 9.1 µM; in experiment [2] it was over 10 µM; in experiment [3] it was over 10 µM.
Turning to `CC(C)(O)[C@H]1OC[C@H]([C@H]2CC[C@]3(C)C4=CC[C@H]5C(C)(C)C(=O)CC[C@]5(C)[C@H]4CC[C@@]23C)C[C@H]1O`, the IC50 in experiment [1] amounted to 6.7 µM; in experiment [2], 9.9 µM; in experiment [3] it was 7 µM.
Regarding `CO[C@H]1O[C@@H](C=C(C)C)C[C@H]1[C@@H]1CC[C@]2(C)C3=CC[C@H]4C(C)(C)[C@@H](O)CC[C@]4(C)[C@H]3CC[C@@]12C`, the IC50 in experiment [1], in experiment [2] and in experiment [3] was over 10 µM in each case.
As for `COC(=O)[C@@H](CCC=C(C)C)[C@@H]1CC[C@]2(C)C3=CC[C@@H]4[C@](C)(CCC(=O)[C@]4(C)CO)[C@H]3CC[C@@]12C`, the figures for the 50% inhibitory concentration (IC50) in experiment [1], in experiment [2] and in experiment [3] were 8.3 µM, over 10 µM and over 10 µM, respectively.
For `CO[C@H]1O[C@H](C=C(C)C)C[C@H]1[C@@H]1CC[C@]2(C)C3=CC[C@H]4C(C)(C)[C@@H](O)CC[C@]4(C)[C@H]3CC[C@@]12C`, the half-inhibitory concentration (IC50) in experiment [1] is 8.8 µM; in experiment [2] it was over 10 µM; in experiment [3] it was over 10 µM.
Turning to `CCO[C@H]1O[C@@H]([C@H](O)C(C)(C)O)C[C@H]1[C@@H]1CC[C@]2(C)C3=CC[C@H]4C(C)(C)C(=O)CC[C@]4(C)C3=CC[C@@]12C`, the IC50 in experiment [1] was 8.3 µM; in experiment [2], over 10 µM; in experiment [3] it was over 10 µM.
As for `C[C@@H](C[C@@H](O)[C@@H](O)C(C)(C)O)[C@@H]1CC[C@]2(C)C3=CC[C@H]4C(C)(C)C(=O)CC[C@]4(C)[C@H]3CC[C@@]12C`, the results for the 50% inhibitory concentration (IC50) in experiment [1], in experiment [2] and in experiment [3] were 6.9 µM, 8.5 µM and 8 µM, respectively.
Turning to `C[C@@H](C[C@@H](O)[C@H](O)C(C)(C)O)[C@@H]1CC=C2[C@]3(C)[C@H](O)[C@@H](O)[C@H]4C(C)(C)C(=O)CC[C@]4(C)[C@H]3CC[C@]21C`, the half-maximal inhibitory concentration (IC50) in experiment [1], in experiment [2] and in experiment [3] was over 10 µM throughout.
Consider `CC(C)=CCC[C@H](C(=O)O)[C@@H]1CC[C@]2(C)C3=CC[C@@H]4[C@](C)(CC[C@H](O)[C@]4(C)CO)[C@H]3CC[C@@]12C`, for which the concentration for half-maximal inhibition (IC50) in experiment [1] was 9.1 µM; in experiment [2], over 10 µM; in experiment [3], over 10 µM.
As to `CCO[C@H]1O[C@H](C(C)(C)O)[C@@H](O)C[C@H]1[C@@H]1CC[C@]2(C)C3=CC[C@H]4C(C)(C)C(=O)CC[C@]4(C)[C@H]3CC[C@@]12C`, the IC50 in experiment [1], in experiment [2] and in experiment [3] was over 10 µM throughout.
For the compound `CCO[C@@H]1O[C@@H]([C@H](O)C(C)(C)O)C[C@H]1[C@@H]1CC[C@]2(C)C3=CC[C@H]4C(C)(C)C(=O)CC[C@]4(C)[C@H]3CC[C@@]12C`, the half-inhibitory concentration (IC50) in experiment [1], in experiment [2] and in experiment [3] was over 10 µM throughout.
With `CCCCCC(=O)O[C@@H]1C[C@]2(C)C(=CC[C@H]2[C@]2(O)C[C@@H]([C@@H](O)C(C)(C)O)O[C@H]2OC)[C@]2(C)[C@H](O)C[C@H]3C(C)(C)C(=O)C=C[C@]3(C)[C@@H]12`, the 50% inhibitory concentration (IC50) in experiment [1], in experiment [2] and in experiment [3] was over 10 µM throughout.
For `CC1(C)OC[C@H]([C@@H]2CC[C@]3(C)C4=CC[C@H]5C(C)(C)[C@H](O)CC[C@]5(C)[C@H]4CC[C@@]23C)C[C@@H](O)[C@@H]1O`, the concentration for half-maximal inhibition (IC50) in experiment [1], in experiment [2] and in experiment [3] was over 10 µM in each case.
`CO[C@@H]1O[C@H](C=C(C)C)C[C@H]1[C@@H]1CC[C@]2(C)C3=CC[C@H]4C(C)(C)[C@@H](O)CC[C@]4(C)[C@H]3CC[C@@]12C`: the concentration for half-maximal inhibition (IC50) in experiment [1] was 9.8 µM; in experiment [2], over 10 µM; in experiment [3] it was over 10 µM.

Source of the values: ChEMBL document CHEMBL3867438, “Cytotoxic Tirucallane and Apotirucallane Triterpenoids from the Stems of Picrasma quassioides” (J Nat Prod, 2016).
